From paper PMC6585461 (Biomaterials, 2019)

How the values were obtained:
SKOV-3 cells = test: Intracellular uptake of RB-BSA by confocal microscopy; type: cell-based; conditions: BSA ~60 μg/mL, 2 h, 37 °C
Outline: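 SKOV-3 cells in McCoy's 5A with 10% FBS were seeded at 5 × 10⁴ per well and allowed to adhere for 24 h. Lysosomes were labelled with LysoTracker Green DND-26 for 30 min at 37 °C. Rhodamine B-labelled BSA, free or nanocarrier-loaded (final BSA ~60 μg/mL), was added for 2 h. Cells were washed three times with PBS, fixed in 4% paraformaldehyde for 15 min at room temperature, DAPI-stained and imaged by laser scanning confocal microscopy.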

blood glucose = test: Hypoglycemic effect of insulin formulations; type: in vivo, BALB/c mice; conditions: fasted mice, s.c., 2 IU/kg
Outline: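 Healthy BALB/c mice, 6-7 weeks old, were fasted overnight with water only and kept fasted throughout, n=6 per group. They received a subcutaneous injection at an insulin dose of 2 IU/kg, either free insulin or insulin loaded in nanocarriers at a 1/10 insulin:polymer mass ratio. Blood glucose was followed with a glucose meter over 0-6 h. Area above the curve was calculated by the trapezoidal method.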

RB-BSA: Rhodamine B (RB)-labeled BSA, model protein
cellular uptake of RB-BSA (free or loaded in the nanocarrier) (SKOV-3 cells): minimal

insulin: insulin (MW: 5807 Da)
glycemic decrease (blood glucose; 30 min after injection, n=6): 32%
blood glucose recovery, % of basal level (blood glucose; after 2 h): 80%
time of maximal blood glucose drop (nadir) (blood glucose; n=6): 1 h
